Test results as given in ChEMBL document CHEMBL1938276, “Design and synthesis of 2-heterocyclyl-3-arylthio-1H-indoles as potent tubulin polymerization and cell growth inhibitors with improved metabolic stability” (J Med Chem, 2011).
Activity calls are given as the source filed them. The calls are words filed in the database; no cut-off is given here.

How the values were obtained:
[1] = system: Liver microsomes; test: Metabolic stability in human liver microsomes assessed as compound remaining after 30 mins by LC-MS/MS analysis; assay type: ADME, Microsome; conditions: 0.5 h
Outline: (§1)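 Compound at 1 μM final, in duplicate, preincubated 10 min at 37 °C with liver microsomes (0.5 mg/mL final) in potassium phosphate buffer pH 7.4 with 3 mM MgCl2; started with NADP/glucose-6-phosphate/G6P dehydrogenase. Samples taken 0–30 min, quenched in acetonitrile, quantified by LC-MS/MS; percent remaining at 30 min versus time zero peak area; no-cofactor control included.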

[2] = system: Liver; test: Metabolic stability in mouse liver microsomes assessed as compound remaining after 30 mins by LC-Ms/Ms analysis; assay type: ADME, Microsome; conditions: 0.5 h; outline: as §1
[3] = system: OVCAR-8; test: cells; conditions: Homo sapiens, OVCAR-8, 96 h
[4] = AUC ( 0 to infinity) in nude CD-1 mouse at 5 mg/kg, iv by UPLC analysis; assay type: ADME, organism-based; set-up: time infinity, dose 5 mg/kg, route intravenous; conditions: plasma
Outline: (§2)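 Male nude CD-1 mice, 4 weeks old; single iv rapid bolus 5 mg/kg in 3% DMSO + 30% PEG400 + 0.9% NaCl, or oral gavage 15 mg/kg in 5% DMSO + 20% PEG400 + water. Blood sampled at multiple times after dosing; plasma proteins precipitated, samples stored at −80 °C, quantified by UPLC-ESI triple-quadrupole MS/MS.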

[5] = Tmax in nude CD-1 mouse at 15 mg/kg, po by UPLC analysis; assay type: ADME, organism-based; set-up: dose 15 mg/kg, route oral; conditions: in vivo; outline: as §2
[6] = system: Mus musculus; test: Volume of distribution at steady state in nude CD-1 mouse at 5 mg/kg, iv and 15 mg/kg, po by UPLC analysis; assay type: ADME, organism-based; conditions: in vivo; outline: as §2
[7] = AUC ( 0 to infinity) in nude CD-1 mouse at 15 mg/kg, po by UPLC analysis; assay type: ADME, organism-based; set-up: time infinity, dose 15 mg/kg, route oral; conditions: plasma; outline: as §2
[8] = Cmax in nude CD-1 mouse at 5 mg/kg, iv by UPLC analysis; assay type: ADME, organism-based; set-up: dose 5 mg/kg, route intravenous; conditions: in vivo; outline: as §2
[9] = system: Mus musculus; test: Oral bioavailability in nude CD-1 mouse at 15 mg/kg by UPLC analysis; assay type: ADME, organism-based; conditions: in vivo; outline: as §2
[10] = Cmax in nude CD-1 mouse at 15 mg/kg, po by UPLC analysis; assay type: ADME, organism-based; set-up: dose 15 mg/kg, route oral; conditions: in vivo; outline: as §2
[11] = system: HeLa; test: Induction apoptosis in human HeLa cells at 20 nM after 24 hrs by Annexin V-based flow cytometry analysis; assay type: functional, cell-based
[12] = system: HeLa; test: Induction apoptosis in human HeLa cells assessed as caspase -3 activity at 100 nM after 24 hrs by single-cell immunofluorescence assay; assay type: functional, cell-based
[13] = system: HeLa; test: Induction apoptosis in human HeLa cells at 10 nM after 24 hrs by Annexin V-based flow cytometry analysis; assay type: functional, cell-based
[14] = system: A10; test: Growth inhibition of rat A10 cells after 48 hrs by MTT assay; assay type: cell-based; conditions: A10, 48 h
[15] = system: HT-29; test: Antiproliferative activity against human HT-29 cells assessed as growth inhibition after 48 hrs by MTT assay; assay type: functional, cell-based; conditions: HT-29, 48 h
[16] = system: HeLa; test: Induction apoptosis in human HeLa cells at 20 nM after 24 hrs by Annexin V-based flow cytometry analysis
[17] = system: HUVEC; test: Growth inhibition of HUVEC cells after 48 hrs by MTT assay; assay type: cell-based; conditions: Homo sapiens
[18] = Growth inhibition of potorous tridactylus PtK2 cells after 48 hrs by MTT assay; assay type: cell-based; conditions: PtK2, 48 h
[19] = system: HeLa; test: Cell cycle arrest in human HeLa cells assessed as accumulation at G2/M phase at 20 nM after 24 hrs by propidium iodide staining based flow cytometry analysis (reference value: 0.10 %); assay type: functional
[20] = system: A549; test: Antiproliferative activity against human A549 cells assessed as growth inhibition after 48 hrs by MTT assay; conditions: A549, 48 h
[21] = Growth inhibition of human HSMC cells after 48 hrs by MTT assay; assay type: cell-based
[22] = system: HeLa; test: Induction of mitotic arrest in human HeLa cells assessed as accumulation at G2/M phase at 2 to 20 nM after 24 hrs by flow cytometry analysis relative to control; assay type: functional, cell-based
[23] = Growth inhibition of doxorubicin-resistant human NCI-ADR-RES cells overexpressing P-glycoprotein after 96 hrs; assay type: functional, cell-based

With `CCOc1ccc2ccc(=O)oc2c1` [ETHOXYCOUMARIN] the Stability [1] was 6.6% and the Stability [2] was 0.07%.
Compound `CC(=O)O[C@H]1C(=O)[C@@]2(C)[C@H]([C@H](OC(=O)c3ccccc3)[C@]3(O)C[C@H](OC(=O)[C@H](O)[C@@H](NC(=O)c4ccccc4)c4ccccc4)C(C)=C1C3(C)C)[C@]1(OC(C)=O)CO[C@@H]1C[C@@H]2O` [PACLITAXEL] has an IC50 [3] of 2 nM.
Work on `COc1cc(Sc2c(-c3cc[nH]c3)[nH]c3ccccc23)cc(OC)c1OC` yielded an AUC(0-inf) [4] of 2910 ng·h/mL, a Tmax [5] of 2 h and a Vdss [6] of 1.59 L/kg. It also gave an AUC(0-inf) [7] of 9720 ng·h/mL, a Cmax [8] of 35.7 ng/mL and an F [9] of 110%. It also gave a Cmax [10] of 1340 ng/mL.
For `COc1ccc(/C=C\c2cc(OC)c(OC)c(OC)c2)cc1O` [COMBRETASTATIN A4], the Activity [11] was “Active”, the Activity [12] was “Active” and the Activity [13] was “Active”. For the same compound, the IC50 [14] was 1 nM, the IC50 [15] was over 10 µM and the Activity [16] was “Active”. It also gave an IC50 [17] of 1 nM, an IC50 [18] of 3 nM and an Activity [19] of 80%. For the same compound, the IC50 [20] was over 10 µM, the IC50 [21] was 5 nM and the Activity [22] was “Active”.
In the case of `CC[C@]1(O)C[C@@H]2CN(CCc3c([nH]c4ccccc34)[C@@](C(=O)OC)(c3cc4c(cc3OC)N(C)[C@H]3[C@@](O)(C(=O)OC)[C@H](OC(C)=O)[C@]5(CC)C=CCN6CC[C@]43[C@@H]65)C2)C1` [VINBLASTINE], the Activity [11] is reported as “Active”, the Activity [12] is reported as “Active” and the Activity [13] is reported as “Active”. For the same compound, the Activity [16] was “Active”, the Activity [19] was 80% and the IC50 [3] was 15 nM. For the same compound, the Activity [22] was “Active”.
Compound `CCC1=C[C@@H]2CN(C1)Cc1c([nH]c3ccccc13)[C@@](C(=O)OC)(c1cc3c(cc1OC)N(C)[C@H]1[C@@](O)(C(=O)OC)[C@H](OC(C)=O)[C@]4(CC)C=CCN5CC[C@]31[C@@H]54)C2` [VINORELBINE] has an IC50 [23] of 5 µM.
